Test results from ChEMBL document CHEMBL4152257, “Discovery of novel β-carboline/acylhydrazone hybrids as potent antitumor agents and overcome drug resistance” (Eur J Med Chem, 2018).
Activity calls are given as the source filed them. No cut-off for these calls is given here.

Assays:
MCF7 [1] = test: Induction of apoptosis in human MCF7 cells assessed as necrotic cells at 10 uM after 48 hrs by annexin V-FITC/PI dual staining based flow cytometry (reference value: 0.16%); format: functional
MCF7 [2] = test: Cell cycle arrest in human MCF7 cells assessed as accumulation at S phase at 3 uM after 18 hrs by propidium iodide staining based flow cytometry (reference value: 44.80%); format: functional
[3] = Resistance index, ratio of IC50 for human A2780T cells to IC50 for human A2780S cells; format: functional
MCF7 [4] = test: Induction of apoptosis in human MCF7 cells assessed as early apoptotic cells at 10 uM after 48 hrs by annexin V-FITC/PI dual staining based flow cytometry (reference value: 11%); format: functional
MCF7 [5] = test: Induction of apoptosis in human MCF7 cells assessed as late apoptotic cells at 3 uM after 48 hrs by annexin V-FITC/PI dual staining based flow cytometry (reference value: 11.1%); format: functional
MCF7 [6] = test: Cell cycle arrest in human MCF7 cells assessed as accumulation at G0/G1 phase at 10 uM after 18 hrs by propidium iodide staining based flow cytometry (reference value: 45.22%); format: functional
MCF7 [7] = test: Cell cycle arrest in human MCF7 cells assessed as accumulation at G0/G1 phase at 100 uM after 18 hrs by propidium iodide staining based flow cytometry (reference value: 45.22%); format: functional
NCI/ADR-RES [8] = test: Induction of apoptosis in human MCF7/ADR cells assessed as late apoptotic cells at 3 uM after 48 hrs by annexin V-FITC/PI dual staining based flow cytometry (reference value: 5.02%); format: functional
[9] = Resistance index, ratio of IC50 for human MCF7/ADR cells to IC50 for human MCF7 cells; format: functional
MCF7 [10] = test: Cell cycle arrest in human MCF7 cells assessed as accumulation at G0/G1 phase at 30 uM after 18 hrs by propidium iodide staining based flow cytometry (reference value: 45.22%); format: functional
NCI-H460 = test: Antiproliferative activity against human H460 cells after 48 to 72 hrs by MTT assay; format: functional, cell-based
Procedure, shortened: (§1)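 Cells in log phase seeded and allowed to adhere, then exposed to graded compound concentrations for 48 h or 72 h; MTT added for a further 2-3 h, formazan dissolved in DMSO. IC50 taken from dose-response curves; mean ± SD of at least three independent experiments.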

MDA-MB-231 = test: Antiproliferative activity against human MDA-MB-231 cells at 1 uM after 48 to 72 hrs by MTT assay relative to control; format: functional
Procedure, shortened: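 Single-concentration screen in the MTT proliferation assay: log-phase cells seeded and allowed to adhere, exposed to compound at 1 µM for 48 h or 72 h, MTT added for 2-3 h, formazan dissolved in DMSO; percent inhibition versus control.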

NCI/ADR-RES [11] = test: Induction of apoptosis in human MCF7/ADR cells assessed as viable cells at 10 uM after 48 hrs by annexin V-FITC/PI dual staining based flow cytometry (reference value: 89.8%); format: functional; conditions: read-out: Activity
MCF7 [12] = test: Induction of apoptosis in human MCF7 cells assessed as late apoptotic cells at 10 uM after 48 hrs by annexin V-FITC/PI dual staining based flow cytometry (reference value: 11.1%); format: functional
MCF7 [13] = test: Induction of apoptosis in human MCF7 cells assessed as late apoptotic cells at 30 uM after 48 hrs by annexin V-FITC/PI dual staining based flow cytometry (reference value: 11.1%); format: functional
NCI/ADR-RES [14] = test: Induction of apoptosis in human MCF7/ADR cells assessed as late apoptotic cells at 100 uM after 48 hrs by annexin V-FITC/PI dual staining based flow cytometry (reference value: 5.02%); format: functional
MCF7 [15] = test: Cell cycle arrest in human MCF7 cells assessed as accumulation at sub-G1 phase after 18 hrs by propidium iodide staining based flow cytometry; format: functional
NCI/ADR-RES [16] = test: Induction of apoptosis in human MCF7/ADR cells assessed as viable cells at 3 uM after 48 hrs by annexin V-FITC/PI dual staining based flow cytometry (reference value: 89.8%); format: functional; conditions: read-out: Activity
MCF7 [17] = test: Cell cycle arrest in human MCF7 cells assessed as accumulation at G2/M phase at 100 uM after 18 hrs by propidium iodide staining based flow cytometry (reference value: 9.98%); format: functional
NCI/ADR-RES [18] = test: Induction of apoptosis in human MCF7/ADR cells assessed as necrotic cells at 30 uM after 48 hrs by annexin V-FITC/PI dual staining based flow cytometry (reference value: 2.43%); format: functional
NCI/ADR-RES [19] = test: Antiproliferative activity against human MCF7/ADR cells after 48 to 72 hrs by MTT assay; format: functional, cell-based; procedure, shortened: as §1
MCF7 [20] = test: Induction of apoptosis in human MCF7 cells assessed as viable cells at 30 uM after 48 hrs by annexin V-FITC/PI dual staining based flow cytometry (reference value: 77.8%); format: functional; conditions: MCF7, 48 h, read-out: Activity
NCI/ADR-RES [21] = test: Induction of apoptosis in human MCF7/ADR cells assessed as necrotic cells at 100 uM after 48 hrs by annexin V-FITC/PI dual staining based flow cytometry (reference value: 2.43%); format: functional
MCF7 [22] = test: Induction of apoptosis in human MCF7 cells assessed as viable cells at 3 uM after 48 hrs by annexin V-FITC/PI dual staining based flow cytometry (reference value: 77.8%); format: functional; conditions: MCF7, 48 h, read-out: Activity
MCF7 [23] = test: Cell cycle arrest in human MCF7 cells assessed as accumulation at G2/M phase at 10 uM after 18 hrs by propidium iodide staining based flow cytometry (reference value: 9.98%); format: functional
NCI/ADR-RES [24] = test: Induction of apoptosis in human MCF7/ADR cells assessed as early apoptotic cells at 100 uM after 48 hrs by annexin V-FITC/PI dual staining based flow cytometry (reference value: 2.72%); format: functional
NCI/ADR-RES [25] = test: Induction of apoptosis in human MCF7/ADR cells assessed as early apoptotic cells at 3 uM after 48 hrs by annexin V-FITC/PI dual staining based flow cytometry (reference value: 2.72%); format: functional
NCI/ADR-RES [26] = test: Induction of apoptosis in human MCF7/ADR cells assessed as early apoptotic cells at 30 uM after 48 hrs by annexin V-FITC/PI dual staining based flow cytometry (reference value: 2.72%); format: functional
HUVEC = test: Antiproliferative activity against HUVEC after 48 to 72 hrs by MTT assay; format: cell-based; conditions: Homo sapiens; procedure, shortened: as §1
Mus musculus [27] = test: Toxicity in athymic nude Balb/C mouse xenografted with human H460 cells assessed as effect on abnormal behaviour at 100 mg/kg, po administered 3 times per week measured every 2 days; format: organism-based; conditions: in vivo, 48 h
Procedure, shortened: (§2)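 Nude mice, 5-to-6-week-old females, given 5 × 10^6 H460 cells sc in right flank in HBSS; at 100 mm3 tumour volume randomized, 6 per group. Vehicle; oral 100 mg/kg three times weekly; or ip 30 mg/kg once weekly. Toxicity signs and mortality observed daily; body weight measured every 2 days.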

Mus musculus [28] = test: Toxicity in athymic nude Balb/C mouse xenografted with human H460 cells assessed as effect on feeding behaviour at 100 mg/kg, po administered 3 times per week measured every 2 days; format: organism-based; conditions: in vivo, 48 h; procedure, shortened: as §2
MCF7 [29] = test: Cell cycle arrest in human MCF7 cells assessed as accumulation at G2/M phase at 3 uM after 18 hrs by propidium iodide staining based flow cytometry (reference value: 9.98%); format: functional
A2780S = test: Antiproliferative activity against human A2780S cells after 48 to 72 hrs by MTT assay; format: functional, cell-based; procedure, shortened: as §1

In the case of N#Cc1ccc(COc2cccc(/C=N/NC(=O)c3cc4c(cn3)[nH]c3ccccc34)c2)cc1, the Activity (MCF7 [1]) is reported as 0.3%, the Activity (MCF7 [2]) is reported as 56.12% and the “Ratio IC50” value [3] is reported as 1.32. For the same compound, the Activity (MCF7 [4]) was 13.1%, the Activity (MCF7 [5]) was 17.6% and the Activity (MCF7 [6]) was 36.05%. For the same compound, the Activity (MCF7 [7]) was 41.83%, the Activity (NCI/ADR-RES [8]) was 7.2% and the “Ratio IC50” value [9] was 1.06. The Activity (MCF7 [10]) was 38.62%, the IC50 (NCI-H460) was 1640 to 1730 nM and the inhibition at 1 µM (MDA-MB-231) was 29.6%. For the same compound, the viability at 10 µM (NCI/ADR-RES [11]) was 70.1%, the Activity (MCF7 [12]) was 20.1% and the Activity (MCF7 [13]) was 28.8%. The Activity (NCI/ADR-RES [14]) was 30.2%, the Activity (MCF7 [15]) was “Active” and the viability at 3 µM (NCI/ADR-RES [16]) was 84.3%. The Activity (MCF7 [17]) was 4.29%, the Activity (NCI/ADR-RES [18]) was 8.52% and the IC50 (NCI/ADR-RES [19]) was 982 nM. The viability at 30 µM (MCF7 [20]) was 50.9%, the Activity (NCI/ADR-RES [21]) was 9.14% and the viability at 3 µM (MCF7 [22]) was 66.8%. The Activity (MCF7 [23]) was 7.57%, the Activity (NCI/ADR-RES [24]) was 7.11% and the Activity (NCI/ADR-RES [25]) was 2.44%. For the same compound, the Activity (NCI/ADR-RES [26]) was 4.85%, the IC50 (HUVEC) was 88.6 µM and the Activity (Mus musculus [27]) was “Non-Toxic”. The Activity (Mus musculus [28]) was “Non-Toxic”, the Activity (MCF7 [29]) was 9.31% and the IC50 (A2780S) was 3.02 µM.
